# Data published in ChEMBL document CHEMBL1143040, “Aporphine metho salts as neuronal nicotinic acetylcholine receptor blockers” (Bioorg Med Chem, 2007).
# Legend:
# Assay type in all cases: cell-based
# [1] = target: T1, Neuronal acetylcholine receptor subunit alpha-7 (Homo sapiens, UniProt P36544); test: Displacement of [125I]alpha-bungarotoxin from human alpha-7 nAChR expressed in SH-SY5Y cells
# Summary of the method: (§1)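 Membrane homogenates from a clonal cell line stably expressing human α7 nAChR. Radioligand was [125I]α-bungarotoxin at 0.2 nM in 140 mM NaCl, 1 mM EDTA, 50 mM Tris-HCl, pH 7.4. Nonspecific binding was defined with 10 μM nicotine. Ki came from non-linear regression fits by Cheng-Prusoff. Mean ± SEM of four experiments, triplicate samples, from at least two membrane preparations.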
# [2] = target: Neuronal acetylcholine receptor; alpha4/beta2 (Homo sapiens, UniProt P17787+P43681); test: Displacement of [3H]cytisine from human alpha-4-beta-2 nAChR expressed in SH-EP1 cells
# Chain of Neuronal acetylcholine receptor; alpha4/beta2 (P17787 whole entry): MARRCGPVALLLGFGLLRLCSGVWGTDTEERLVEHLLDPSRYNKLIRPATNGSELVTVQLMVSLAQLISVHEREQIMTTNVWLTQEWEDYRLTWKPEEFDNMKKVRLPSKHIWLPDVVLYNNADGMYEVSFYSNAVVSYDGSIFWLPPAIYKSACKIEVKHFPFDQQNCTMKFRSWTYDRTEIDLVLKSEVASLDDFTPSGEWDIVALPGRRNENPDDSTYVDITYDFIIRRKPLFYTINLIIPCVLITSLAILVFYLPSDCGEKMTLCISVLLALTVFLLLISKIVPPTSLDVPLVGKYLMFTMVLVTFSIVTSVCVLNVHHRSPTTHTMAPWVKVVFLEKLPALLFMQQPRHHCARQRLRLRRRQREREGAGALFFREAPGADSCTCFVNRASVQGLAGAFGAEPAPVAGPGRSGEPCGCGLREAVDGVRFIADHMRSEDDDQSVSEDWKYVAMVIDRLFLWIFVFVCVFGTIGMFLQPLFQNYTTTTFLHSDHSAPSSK
# Chain of Neuronal acetylcholine receptor; alpha4/beta2 (P43681 whole entry): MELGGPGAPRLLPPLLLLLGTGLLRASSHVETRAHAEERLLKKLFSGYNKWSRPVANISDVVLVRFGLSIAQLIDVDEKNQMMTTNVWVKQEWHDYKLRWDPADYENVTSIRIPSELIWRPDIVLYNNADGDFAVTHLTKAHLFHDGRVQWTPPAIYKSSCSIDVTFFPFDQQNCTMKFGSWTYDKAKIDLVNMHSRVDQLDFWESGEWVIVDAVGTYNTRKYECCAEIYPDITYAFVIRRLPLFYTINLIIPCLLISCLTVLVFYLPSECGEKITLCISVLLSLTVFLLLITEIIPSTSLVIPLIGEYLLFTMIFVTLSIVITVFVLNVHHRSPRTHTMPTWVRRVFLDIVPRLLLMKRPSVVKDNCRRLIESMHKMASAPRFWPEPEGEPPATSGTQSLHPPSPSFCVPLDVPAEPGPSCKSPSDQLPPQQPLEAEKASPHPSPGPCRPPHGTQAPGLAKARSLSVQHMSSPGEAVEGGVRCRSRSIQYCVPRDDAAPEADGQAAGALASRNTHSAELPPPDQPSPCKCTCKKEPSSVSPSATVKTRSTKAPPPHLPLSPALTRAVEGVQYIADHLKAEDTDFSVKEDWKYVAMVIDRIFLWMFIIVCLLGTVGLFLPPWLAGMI
# Summary of the method: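 Radioligand displacement used membrane homogenates from a clonal cell line stably expressing human α4β2 nAChR. [3H]cytisine was at 1 nM in saline of 120 mM NaCl, 5 mM KCl, 1 mM MgCl2, 2.5 mM CaCl2, 50 mM Tris, pH 7.0. Nonspecific binding was defined with 10 μM nicotine. Ki was obtained from regression fits by Cheng-Prusoff. Mean ± SEM of four experiments in triplicate.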
# [3] = target: T1, Neuronal acetylcholine receptor subunit alpha-7; test: Inhibition of 0.2 nM [125I]alpha-bungarotoxin binding to human alpha-7 nAChR expressed in SH-SY5Y cells; summary of the method: as §1
# T1 sequence (P36544 whole entry): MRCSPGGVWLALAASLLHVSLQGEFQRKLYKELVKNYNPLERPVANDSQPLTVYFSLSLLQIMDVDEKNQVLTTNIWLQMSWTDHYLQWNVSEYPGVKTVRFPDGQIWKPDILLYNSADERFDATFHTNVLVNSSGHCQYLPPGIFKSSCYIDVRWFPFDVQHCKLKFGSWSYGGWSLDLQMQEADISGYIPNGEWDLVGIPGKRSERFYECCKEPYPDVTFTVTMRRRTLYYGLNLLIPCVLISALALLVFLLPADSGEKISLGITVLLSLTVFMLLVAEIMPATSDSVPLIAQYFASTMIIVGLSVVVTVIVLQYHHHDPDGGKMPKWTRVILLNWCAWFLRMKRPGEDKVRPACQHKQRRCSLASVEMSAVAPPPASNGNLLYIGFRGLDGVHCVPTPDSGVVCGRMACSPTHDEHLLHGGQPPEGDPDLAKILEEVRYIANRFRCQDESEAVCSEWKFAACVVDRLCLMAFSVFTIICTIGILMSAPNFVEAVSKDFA
Structure (SMILES),IC50 [1],Ki [1],IC50 [2],Ki [2],inhibition [3]
COc1cc2c(cc1OC)-c1c(OC)c(OC)cc3c1[C@H](C2)[N+](C)(C)CC3 [GLAUCINE METHIODIDE],21 µM,18 µM,34 µM,10 µM,–
COc1cc2c(cc1O)C[C@H]1c3c(cc(O)c(OC)c3-2)CC[N+]1(C)C [BOLDINE METHIODIDE],18 µM,15 µM,8.2 µM,2.5 µM,–
COc1cc2c(cc1O)C[C@H]1c3c(cc(OC)c(OC)c3-2)CC[N+]1(C)C,12 µM,10 µM,3 µM,0.91 µM,–
COc1cc2c(cc1O)C[C@H]1c3c(c(Br)c(O)c(OC)c3-2)CCN1C [3-BROMOBOLDINE],100 µM,83 µM,99 µM,30 µM,91%
COc1cc2c(cc1O)C[C@H]1c3c(cc(O)c(OC)c3-2)CCN1C [BOLDINE],81 µM,67 µM,10 µM,3 µM,–
COc1cc2c(cc1OC)-c1c(OC)c(O)cc3c1[C@H](C2)[N+](C)(C)CC3 [PREDICENTRINE METHIODIDE],27 µM,21 µM,3.2 µM,0.97 µM,–
COc1cc2c(c(Br)c1O)C[C@H]1c3c(c(Br)c(O)c(OC)c3-2)CCN1C,114 µM,95 µM,101 µM,31 µM,85%
